# Source: ChEMBL document CHEMBL3784997 (J Med Chem, 2016)
# What was measured:
# [1] = target: T1, Adenosine receptor A1 (Homo sapiens) (UniProt P30542); assay: Displacement of [3H]DPCPX from human Adenosine A1 receptor expressed in CHO cells at 1 uM after 60 mins; format: cell-based
# T1 sequence (whole entry): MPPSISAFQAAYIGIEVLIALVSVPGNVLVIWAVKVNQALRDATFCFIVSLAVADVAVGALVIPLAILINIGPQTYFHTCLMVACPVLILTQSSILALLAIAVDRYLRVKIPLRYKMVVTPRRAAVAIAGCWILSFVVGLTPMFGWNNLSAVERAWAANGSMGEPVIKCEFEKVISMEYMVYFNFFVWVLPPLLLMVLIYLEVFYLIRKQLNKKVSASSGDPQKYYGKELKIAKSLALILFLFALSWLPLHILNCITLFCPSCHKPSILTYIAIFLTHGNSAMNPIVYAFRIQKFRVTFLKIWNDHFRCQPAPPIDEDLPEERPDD
# How it was run: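 Competition binding on membranes from CHO cells expressing human A1, labelled with 2 nM [3H]DPCPX. Non-specific binding was defined with 10 µM R-PIA, and incubation was at 25 °C for 60 min. The value is percent inhibition of specific binding at 1 µM test compound (n = 2, average).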
# [2] = target: Adenosine receptor A2a (Homo sapiens) (UniProt P29274); assay: Displacement of [3H]ZM241385 from human Adenosine A2A receptor expressed in HeLa cells at 1 uM after 30 mins; format: cell-based
# How it was run: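 Membranes from HeLa cells expressing human A2A were labelled with 3 nM [3H]ZM241385, with non-specific binding defined by 50 µM NECA, and incubated at 25 °C for 30 min. The value is percent displacement of specific binding at 1 µM test compound (n = 2).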
# [3] = target: T2, Adenosine receptor A2b (Homo sapiens) (UniProt P29275); assay: Displacement of [3H]DPCPX from human Adenosine A2B receptor expressed in HEK293 cells at 1 uM after 30 mins; format: cell-based
# T2 sequence (whole entry): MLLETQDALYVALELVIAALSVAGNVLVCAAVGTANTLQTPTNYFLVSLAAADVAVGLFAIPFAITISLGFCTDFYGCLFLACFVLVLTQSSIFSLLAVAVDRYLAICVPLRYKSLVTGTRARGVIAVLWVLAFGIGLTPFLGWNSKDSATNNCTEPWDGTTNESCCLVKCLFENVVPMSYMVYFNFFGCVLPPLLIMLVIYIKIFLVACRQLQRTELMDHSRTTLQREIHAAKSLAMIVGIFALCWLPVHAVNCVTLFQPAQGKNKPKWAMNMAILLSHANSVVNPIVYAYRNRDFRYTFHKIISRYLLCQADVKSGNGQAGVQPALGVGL
# How it was run: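 Membranes from HEK-293 cells expressing human A2B were labelled with 35 nM [3H]DPCPX, with non-specific binding defined by 400 µM NECA, and incubated at 25 °C for 30 min.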
# [4] = target: T3, Adenosine receptor A3 (Homo sapiens) (UniProt P0DMS8); assay: Displacement of [3H]NECA from human Adenosine A3 receptor expressed in HeLa cells at 1 uM after 180 mins
# T3 sequence (whole entry): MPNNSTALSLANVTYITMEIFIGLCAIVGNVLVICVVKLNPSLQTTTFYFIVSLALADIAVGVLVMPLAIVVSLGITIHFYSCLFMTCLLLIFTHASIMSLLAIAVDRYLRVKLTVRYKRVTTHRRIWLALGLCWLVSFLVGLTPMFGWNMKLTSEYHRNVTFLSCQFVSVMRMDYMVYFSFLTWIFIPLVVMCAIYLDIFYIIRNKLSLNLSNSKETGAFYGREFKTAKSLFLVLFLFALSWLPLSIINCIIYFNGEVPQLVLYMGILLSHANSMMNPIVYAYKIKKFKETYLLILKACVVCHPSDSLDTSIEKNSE
# Chain of Adenosine receptor A2a (Homo sapiens) (P29274 whole entry): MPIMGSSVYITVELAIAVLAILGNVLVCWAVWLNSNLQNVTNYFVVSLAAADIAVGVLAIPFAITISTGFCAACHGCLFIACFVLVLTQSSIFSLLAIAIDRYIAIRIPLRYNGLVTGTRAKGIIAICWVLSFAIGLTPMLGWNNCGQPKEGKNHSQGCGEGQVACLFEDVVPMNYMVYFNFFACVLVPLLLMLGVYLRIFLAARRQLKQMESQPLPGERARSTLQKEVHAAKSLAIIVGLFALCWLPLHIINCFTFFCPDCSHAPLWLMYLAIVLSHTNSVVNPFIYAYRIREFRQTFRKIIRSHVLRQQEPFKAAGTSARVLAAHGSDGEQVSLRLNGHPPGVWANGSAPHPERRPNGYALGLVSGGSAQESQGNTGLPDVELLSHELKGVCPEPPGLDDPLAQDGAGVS
SMILES,Activity [1],Activity [2],Activity [3],Activity [4]
CC1=C(C(=O)OC(C)C)C(c2ccsc2)CC(=O)N1 (racemic),4%,3%,21%,20%
CC1=C(C(=O)OC(C)C)C(c2ccoc2)CC(=O)N1 (racemic),23%,25%,20%,24%
CCOC(=O)C1=C(C)Nc2ncnn2C1c1cccs1 (racemic),1%,2%,15%,15%
CCN1CC2=C(C1=O)C(c1ccsc1)NC(=O)N2 (racemic),27%,17%,18%,31%
CCOC(=O)C1=C(C)Nc2nccn2C1c1ccoc1 (racemic),2%,1%,12%,3%
CCOC(=O)C1=C(C)NC(=O)NC1c1ccsc1 (centres undefined),22%,39%,–,24%
O=C1NC2=C(C(=O)OC2)C(c2ccoc2)N1 (racemic),9%,3%,9%,1%
CCOC(=O)C1=C(C)Nc2ncnn2C1c1ccco1 (racemic),15%,20%,3%,4%
CCOC(=O)C1=C(C)NC(=O)CC1c1ccoc1 (racemic),9%,8%,14%,15%
CC1=C(C(=O)OC(C)C)C(c2cccs2)NC(=O)N1 (centres undefined),37%,19%,44%,14%
CC1=C(C(=O)OC(C)C)C(c2cccs2)CC(=O)N1 (racemic),2%,1%,3%,22%
CCOC(=O)C1=C(C)NC(=O)CC1c1ccsc1 (racemic),1%,4%,12%,13%
O=C1NC2=C(C(=O)OC2)C(c2ccco2)N1 (racemic),3%,2%,2%,3%
CC1=C(C(=O)OC(C)C)C(c2ccco2)NC(=O)N1 (centres undefined),20%,30%,–,1%
O=C1NC2=C(C(=O)OC2)C(c2cccs2)N1 (racemic),1%,1%,10%,1%
CCOC(=O)C1=C(C)Nc2nccn2C1c1ccsc1 (racemic),1%,3%,10%,2%
O=C1NC2=C(C(=O)OC2)C(c2ccsc2)N1 (racemic),13%,3%,8%,2%
CCOC(=O)C1=C(C)NC(=O)CC1c1cccs1 (racemic),16%,11%,18%,21%
CCN1CC2=C(C1=O)C(c1cccs1)NC(=O)N2 (racemic),12%,2%,28%,21%
CCOC(=O)C1=C(C)NC(=O)NC1c1cccs1 (centres undefined),1%,33%,44%,1%
CC1=C(C(=O)OC(C)C)C(c2ccsc2)NC(=O)N1 (centres undefined),26%,25%,–,1%
CC1=C(C(=O)OC(C)C)C(c2cccs2)n2ncnc2N1 (racemic),1%,1%,1%,3%
CCOC(=O)C1=C(C)NC(=O)NC1c1ccco1 (centres undefined),18%,41%,–,2%
CCOC(=O)C1=C(C)NC(=O)NC1c1ccoc1 (centres undefined),21%,39%,–,1%
CC1=C(C(=O)OC(C)C)C(c2ccoc2)NC(=O)N1 (centres undefined),25%,26%,–,3%
